Measured values from paper PMC4263960 (Pediatric blood & cancer, 2013).

Tests used:
[1] = tested on: OS-31 osteosarcoma xenograft; assay: PPTP in vivo xenograft testing, OS-31; parameters: species or system mice
[2] = intravenous dose of 2 mg/kg; different mouse strain; cited from earlier work
[3] = tested on: OS-17 osteosarcoma xenograft; assay: PPTP in vivo xenograft testing, OS-17; parameters: species or system mice
[4] = tested on: KT-16 rhabdoid xenograft; assay: PPTP in vivo xenograft testing, KT-16; parameters: species or system mice
[5] = Eribulin pharmacokinetics in SCID mice
[6] = tested on: NB-1643 neuroblastoma xenograft; assay: PPTP in vivo xenograft testing, NB-1643; parameters: species or system mice
[7] = tested on: Rh30 cell line; assay: DIMSCAN in vitro cytotoxicity testing, Rh30; assay type: cell-based
In short: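 Test compound incubated with cells of a 24-line pediatric cancer panel for 96 h at 0.1 nM to 1 μM, then assessed by DIMSCAN. Relative IC50 (rIC50) derived per line. Panel comparison value is the panel rIC50 divided by the rIC50 of each cell line.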

[8] = tested on: BT-28 medulloblastoma xenograft; assay: PPTP in vivo xenograft testing, BT-28; parameters: species or system mice
[9] = tested on: BT-50 medulloblastoma xenograft; assay: PPTP in vivo xenograft testing, BT-50; parameters: species or system mice
[10] = tested on: Rh30 ALV rhabdomyosarcoma xenograft; assay: PPTP in vivo xenograft testing, Rh30; parameters: species or system mice
[11] = tested on: KT-13 Wilms xenograft; assay: PPTP in vivo xenograft testing, KT-13; parameters: species or system mice
[12] = 1 mg/kg IP Q4Dx3 repeated at Day 21
[13] = NB-1643, 1 mg/kg IP Q4Dx3 repeated at Day 21

For `C=C1C[C@@H]2CC[C@@]34C[C@H]5O[C@H]6[C@@H](O3)[C@H]3O[C@H](CC[C@@H]3O[C@H]6[C@H]5O4)CC(=O)C[C@@H]3[C@@H](OC)[C@@H](C[C@H](O)CN)O[C@H]3C[C@H]3O[C@@H](CC[C@@H]1O2)C[C@@H](C)C3=C` [Eribulin], the EFS activity ([1]; 1 mg/kg IP) was “Int (Intermediate activity = criteria (a) and (b) above, but not having a net reduction in median tumor volume for treated animals at the end of the study)”, the Response activity ([1]; 1 mg/kg IP) was “Int (intermediate activity by a score of ≥2 but <6)” and the T/C volume activity ([1]; 1 mg/kg IP) was “Int (Intermediate activity = T/C ≤0.45 but >0.15)”. For the same compound, the “EFS T/C” value [1, 12] was greater than 2.6, the “Median final RTV (CD45%)” value [1, 12] was 1.8 and the “Tumor volume T/C” value ([1]; 1 mg/kg IP, Day 21 or earlier) was 0.27. For the same compound, the AUC [2] was 1,132 ng hour/ml, the EFS activity ([3]; 1 mg/kg IP) was “High (High activity requires: (a) an EFS T/C >2; (b) a significant difference in EFS distributions, and (c) a net reduction in median tumor volume for animals in the treated group at the end of treatment as compared to at treatment initiation)” and the Response activity ([3]; 1 mg/kg IP) was “High (A high level of activity is indicated by a score of 6 or more)”. For the same compound, the T/C volume activity ([3]; 1 mg/kg IP) was “Int (Intermediate activity = T/C ≤0.45 but >0.15)”, the “EFS T/C” value [3, 12] was greater than 2.3 and the “Median final RTV (CD45%)” value [3, 12] was 0.5. For the same compound, the “Tumor volume T/C” value ([3]; 1 mg/kg IP, Day 21 or earlier) was 0.25, the EFS activity ([4]; 1 mg/kg IP) was “Low (Low activity = EFS T/C <2)” and the Response activity ([4]; 1 mg/kg IP) was “Low (low activity by a score of <2)”. The T/C volume activity ([4]; 1 mg/kg IP) was “Low (Low activity = T/C >0.45)”, the “EFS T/C” value [4, 12] was 1.1 and the “Median final RTV (CD45%)” value [4, 12] was greater than 4. The Time to event [4, 12] was 12.1, the “Tumor volume T/C” value ([4]; 1 mg/kg IP, Day 21 or earlier) was 0.76 and the “AUC (area under the plasma drug concentration-time curve)” value ([5]; 1 mg/kg dose, SCID mice) was 658 ng·h/mL. For the same compound, the “AUC per course of treatment” value ([5]; preclinical setting, three doses of 1 mg/kg per course) was 1,974 ng hour/ml, the EFS activity ([6]; NB-1643, 1 mg/kg IP) was “High (High activity requires: (a) an EFS T/C >2; (b) a significant difference in EFS distributions, and (c) a net reduction in median tumor volume for animals in the treated group at the end of treatment as compared to at treatment initiation)” and the Response activity ([6]; NB-1643, 1 mg/kg IP) was “High (A high level of activity is indicated by a score of 6 or more)”. For the same compound, the T/C volume activity ([6]; NB-1643, 1 mg/kg IP) was “High (High activity = T/C ≤0.15)”, the “EFS T/C” value [6, 13] was greater than 4.7 and the “Median final RTV (CD45%)” value [6, 13] was 0.6. The “Tumor volume T/C” value ([6]; NB-1643, 1 mg/kg IP, Day 21 or earlier) was 0.01, the objective response ([6]; NB-1643 neuroblastoma xenograft) was “achieved an objective response” and the “Panel rIC50/Line rIC50” value ([7]; Rh30) was 2.47. For the same compound, the Relative in/out% ([7]; Rh30) was −23%, the “Ymin % (observed)” value ([7]; Rh30) was 12.75% and the IC50 ([7]; Rh30, 96 h, read-out: rIC50) was 0.11 nM. The EFS activity ([8]; 1 mg/kg IP) was “High (High activity requires: (a) an EFS T/C >2; (b) a significant difference in EFS distributions, and (c) a net reduction in median tumor volume for animals in the treated group at the end of treatment as compared to at treatment initiation)”, the Response activity ([8]; 1 mg/kg IP) was “Int (intermediate activity by a score of ≥2 but <6)” and the T/C volume activity ([8]; 1 mg/kg IP) was “Int (Intermediate activity = T/C ≤0.45 but >0.15)”. The “EFS T/C” value [8, 12] was greater than 3.3, the “Median final RTV (CD45%)” value [8, 12] was 0.7 and the “Tumor volume T/C” value ([8]; 1 mg/kg IP, Day 21 or earlier) was 0.44. For the same compound, the Response activity ([9]; 1 mg/kg IP) was “Low (low activity by a score of <2)”, the T/C volume activity ([9]; 1 mg/kg IP) was “Low (Low activity = T/C >0.45)” and the “EFS T/C” value [9, 12] was greater than 1.1. The “Median final RTV (CD45%)” value [9, 12] was greater than 4, the “Tumor volume T/C” value ([9]; 1 mg/kg IP, Day 21 or earlier) was 0.78 and the EFS activity ([10]; 1 mg/kg IP) was “High (High activity requires: (a) an EFS T/C >2; (b) a significant difference in EFS distributions, and (c) a net reduction in median tumor volume for animals in the treated group at the end of treatment as compared to at treatment initiation)”. For the same compound, the Response activity ([10]; 1 mg/kg IP) was “High (A high level of activity is indicated by a score of 6 or more)”, the T/C volume activity ([10]; 1 mg/kg IP) was “High (High activity = T/C ≤0.15)” and the “EFS T/C” value [10, 12] was greater than 3.8. The “Median final RTV (CD45%)” value [10, 12] was 0.0, the “Tumor volume T/C” value ([10]; 1 mg/kg IP, Day 21 or earlier) was 0.06 and the EFS activity ([11]; 1 mg/kg IP) was “Int (Intermediate activity = criteria (a) and (b) above, but not having a net reduction in median tumor volume for treated animals at the end of the study)”. The Response activity ([11]; 1 mg/kg IP) was “High (A high level of activity is indicated by a score of 6 or more)”, the T/C volume activity ([11]; 1 mg/kg IP) was “High (High activity = T/C ≤0.15)” and the “EFS T/C” value [11, 12] was greater than 3.3. For the same compound, the “Median final RTV (CD45%)” value [11, 12] was 1.1 and the “Tumor volume T/C” value ([11]; 1 mg/kg IP, Day 21 or earlier) was 0.15.
